The subject of test [1] is Staphylococcus aureus. Briefly: Antimicrobial activity against methicillin-resistant Staphylococcus aureus EMRSA-16 assessed as absence of growth after 18 hrs by MTT assay. The test is classed as functional. Conditions: EMRSA-16, 18 h. In short, it runs like this: (§1)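 Strains were pre-grown on nutrient agar for 24 h at 37 °C. Inoculum was 1 × 10^6 cfu/mL in normal saline, set against a 0.5 McFarland standard. Compounds were dissolved in DMSO and serially diluted in cation-adjusted Mueller-Hinton broth (20 mg/L Ca2+, 10 mg/L Mg2+) over 512 to 0.5 mg/L. Plates ran 18 h at 37 °C. MTT was added for 20 min; blue meant growth. MIC is the lowest concentration without growth.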
(Tetrazolium assays rely on reduction of a dye to a coloured formazan, in cell work by metabolically active cells.)

Test [2] deals with Staphylococcus aureus. Briefly: Bactericidal activity against multi-drug-resistant Staphylococcus aureus SA-1199B expressing NorA efflux pump incubated for 24 hrs followed by transfer to Petri dishes and measured after 24 hrs. To be noted: read-out: MBC99.9.
Test [3] relates to Staphylococcus aureus. The test is described as follows: Antimicrobial activity against methicillin-resistant Staphylococcus aureus XU212 assessed as absence of growth after 18 hrs by MTT assay. The format is functional. To be noted: XU212, 18 h. The procedure, abridged: as §1
The subject of test [4] is Staphylococcus aureus. Briefly: Antimicrobial activity against multi-drug-resistant Staphylococcus aureus SA-1199B expressing NorA efflux pump assessed as absence of growth after 18 hrs by MTT assay. The format is functional. In short, it runs like this: as §1
The test system of test [5] is Staphylococcus aureus. The test is described as follows: Antimicrobial activity against macrolide-resistant Staphylococcus aureus RN4220 assessed as absence of growth after 18 hrs by MTT assay. To be noted: RN4220, 18 h.
For test [6], the system named is Staphylococcus aureus. Briefly: Antimicrobial activity against Staphylococcus aureus ATCC25943 assessed as absence of growth after 18 hrs by MTT assay. The format is functional. To be noted: ATCC25943, 18 h. The procedure, abridged:
as §1

Test [7] relates to Staphylococcus aureus. Briefly: Antimicrobial activity against methicillin-resistant Staphylococcus aureus EMRSA-15 assessed as absence of growth after 18 hrs by MTT assay. The test is classed as functional. Conditions: EMRSA-15, 18 h. In short, it runs like this:
as §1

Converted amounts (≈) assume the structure as drawn.

The MIC is the smallest concentration in the dilution series that meets the test's criterion for growth inhibition. As for `CC(C)=CCN=C(N)N` [GALEGINE], the MIC in the test on Staphylococcus aureus [1], in the test with Staphylococcus aureus [3], in the test with Staphylococcus aureus [4], with Staphylococcus aureus [5], in the test with Staphylococcus aureus [6] and with Staphylococcus aureus [7] was 4 µg/mL (≈ 31.4 µM) in each case. Besides, the MBC in the test with Staphylococcus aureus [2] was 4 µg/mL (≈ 31.4 µM).
As to `CC(C)=CCC/C(C)=C/CNC(=N)NC/C=C(\C)CCC=C(C)C` [NITENSIDINE A], the MIC with Staphylococcus aureus [1] is 8 µg/mL (≈ 24.1 µM); with Staphylococcus aureus [3], 8 µg/mL (≈ 24.1 µM); with Staphylococcus aureus [4], 32 µg/mL (≈ 96.5 µM); in the test with Staphylococcus aureus [5] it was 16 µg/mL (≈ 48.3 µM); in the test on Staphylococcus aureus [6], 16 µg/mL (≈ 48.3 µM); with Staphylococcus aureus [7], 16 µg/mL (≈ 48.3 µM).
On to `CC(C)=CCC/C(C)=C/CN(C)C(=N)N(C)C/C=C(\C)CCC=C(C)C` [NITENSIDINE C], for which the MIC with Staphylococcus aureus [1] came out at 8 µg/mL (≈ 22.2 µM); in the test on Staphylococcus aureus [3], 8 µg/mL (≈ 22.2 µM); in the test with Staphylococcus aureus [4] it was 32 µg/mL (≈ 89 µM); with Staphylococcus aureus [5], 16 µg/mL (≈ 44.5 µM); in the test with Staphylococcus aureus [6] it was 16 µg/mL (≈ 44.5 µM); in the test on Staphylococcus aureus [7], 32 µg/mL (≈ 89 µM).
For `CCn1cc(C(=O)O)c(=O)c2cc(F)c(N3CCNCC3)cc21` [NORFLOXACIN], the MIC stood at 128 µg/mL (≈ 401 µM) in the test with Staphylococcus aureus [1]; 8 µg/mL (≈ 25.1 µM) in the test on Staphylococcus aureus [3]; 32 µg/mL (≈ 100 µM) in the test with Staphylococcus aureus [4]; 0.5 µg/mL (≈ 1.57 µM) in the test with Staphylococcus aureus [5]; 0.5 µg/mL (≈ 1.57 µM) in the test with Staphylococcus aureus [6]; 0.5 µg/mL (≈ 1.57 µM) in the test on Staphylococcus aureus [7].
On to `CC(C)=CCC/C(C)=C/CNC(=S)NC/C=C(\C)CCC=C(C)C`, for which the MIC in the test with Staphylococcus aureus [1] is 32 µg/mL (≈ 91.8 µM); with Staphylococcus aureus [3] it was 128 µg/mL (≈ 367 µM); in the test on Staphylococcus aureus [4], 128 µg/mL (≈ 367 µM); in the test on Staphylococcus aureus [5], 128 µg/mL (≈ 367 µM); in the test with Staphylococcus aureus [6] it was 128 µg/mL (≈ 367 µM); in the test on Staphylococcus aureus [7], more than 512 µg/mL.
For `CC(C)=CCNC(=N)NCC=C(C)C` [PTEROGYNIDINE], the MIC in the test on Staphylococcus aureus [1], with Staphylococcus aureus [3], with Staphylococcus aureus [4], with Staphylococcus aureus [5], in the test on Staphylococcus aureus [6] and in the test on Staphylococcus aureus [7] was 4 µg/mL (≈ 20.5 µM) each time. Further, in the test with Staphylococcus aureus [2], the MBC worked out at 4 µg/mL (≈ 20.5 µM).
With `CC(C)=CCC/C(C)=C/CNC(=O)NC/C=C(\C)CCC=C(C)C`, the MIC in the test with Staphylococcus aureus [1], with Staphylococcus aureus [3], in the test with Staphylococcus aureus [4], in the test with Staphylococcus aureus [5], in the test with Staphylococcus aureus [6] and with Staphylococcus aureus [7] was more than 512 µg/mL each time.
For `CC(C)=CCC/C(C)=C/C=N/C(N)N`, the MIC with Staphylococcus aureus [1] worked out at 8 µg/mL (≈ 41 µM); in the test with Staphylococcus aureus [3], 8 µg/mL (≈ 41 µM); in the test on Staphylococcus aureus [4], 32 µg/mL (≈ 164 µM); in the test on Staphylococcus aureus [5], 16 µg/mL (≈ 81.9 µM); in the test with Staphylococcus aureus [6] it was 16 µg/mL (≈ 81.9 µM); with Staphylococcus aureus [7], 16 µg/mL (≈ 81.9 µM).
Take `CC(C)=CCN=C(NCC=C(C)C)NCC=C(C)C`: the MIC with Staphylococcus aureus [1], with Staphylococcus aureus [3], in the test with Staphylococcus aureus [4], in the test on Staphylococcus aureus [5], in the test on Staphylococcus aureus [6] and with Staphylococcus aureus [7] was more than 512 µg/mL throughout.
Consider `CC(C)=C/C=C/C1(C)CCN=C(N)N1` (configuration not stated) [NITENSIDINE E], for which the minimum inhibitory concentration (MIC) in the test with Staphylococcus aureus [1] was determined as 8 µg/mL (≈ 41.4 µM); with Staphylococcus aureus [3] it was 8 µg/mL (≈ 41.4 µM); with Staphylococcus aureus [4], 32 µg/mL (≈ 166 µM); in the test on Staphylococcus aureus [5], 16 µg/mL (≈ 82.8 µM); with Staphylococcus aureus [6] it was 16 µg/mL (≈ 82.8 µM); with Staphylococcus aureus [7], 32 µg/mL (≈ 166 µM).

These data come from ChEMBL document CHEMBL3351297, “In Vitro Antibacterial Activity of Prenylated Guanidine Alkaloids from Pterogyne nitens and Synthetic Analogues” (2014).
